Assay results: ChEMBL document CHEMBL3860041, “Synthesis, biological evaluation and molecular modeling study of some new methoxylated 2-benzylthio-quinazoline-4(3H)-ones as nonclassical antifolates” (Bioorg Med Chem Lett, 2016)

How the values were obtained:
Assay type in all cases: functional
[1] = Growth inhibition of human BT549 cells at 10 uM after 48 hrs by SRB assay relative to control; details: BT-549, 48 h, read-out: GI
Procedure, shortened: (§1)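 NCI 60-cell-line panel, nine tumor subpanels; compounds tested at a single dose of 10 μM in the primary screen.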

Cancer cell lines [2] = experiment: Potency index, ratio of 5-fluorouracil GI50 to compound GI50 for human renal cancer cells
Procedure, shortened: (§2)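 GI50 for each cell line came from NCI panel testing over a 5-log dose range, with 5-fluorouracil tested alongside as the reference drug. The index relates the 5-fluorouracil GI50 to the compound GI50 within each tumour subpanel.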

[3] = Growth inhibition of human KM12 cells at 10 uM after 48 hrs by SRB assay relative to control; details: KM12, 48 h, read-out: GI; procedure, shortened: as §1
[4] = Growth inhibition of human HCC2998 cells at 10 uM after 48 hrs by SRB assay relative to control; details: HCC 2998, 48 h, read-out: GI; procedure, shortened: as §1
[5] = Growth inhibition of human HOP92 cells at 10 uM after 48 hrs by SRB assay relative to control; details: HOP-92, 48 h, read-out: GI; procedure, shortened: as §1
[6] = Growth inhibition of human colon cancer cells after 48 hrs by SRB assay; details: Cancer cell lines
Procedure, shortened: (§3)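 Follow-up NCI panel testing over a 5-log dose range for each cell line. GI50, TGI and LC50 were monitored, with 5-fluorouracil run as the positive control. Values are grouped by tumour subpanel.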

[7] = Growth inhibition of human SN12C cells at 10 uM after 48 hrs by SRB assay relative to control; details: read-out: GI
Procedure, shortened: (§4)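 Primary screen across the full NCI 60 human tumour cell line panel, which covers nine tumour subpanels. A single dose of 10 μM was applied to each line, and growth was recorded for each cell line.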

[8] = Growth inhibition of human UO31 cells at 10 uM after 48 hrs by SRB assay relative to control; details: UO-31, 48 h, read-out: GI; procedure, shortened: as §4
[9] = Growth inhibition of human SK-MEL-28 cells at 10 uM after 48 hrs by SRB assay relative to control; details: SK-MEL-28, 48 h, read-out: GI; procedure, shortened: as §4
[10] = Growth inhibition of human ACHN cells at 10 uM after 48 hrs by SRB assay relative to control; details: read-out: GI; procedure, shortened: as §1
[11] = Growth inhibition of human HCT116 cells at 10 uM after 48 hrs by SRB assay relative to control; details: HCT-116, 48 h, read-out: GI; procedure, shortened: as §1
[12] = Growth inhibition of human 786-0 cells at 10 uM after 48 hrs by SRB assay relative to control; details: 786-0, 48 h, read-out: GI; procedure, shortened: as §1
[13] = Growth inhibition of human melanoma cells after 48 hrs by SRB assay; details: Melanoma cell; procedure, shortened: as §3
[14] = Growth inhibition of human HOP62 cells at 10 uM after 48 hrs by SRB assay relative to control; details: HOP-62, 48 h, read-out: GI; procedure, shortened: as §1
[15] = Growth inhibition of human MALME-3M cells at 10 uM after 48 hrs by SRB assay relative to control; details: read-out: GI; procedure, shortened: as §1
Melanoma cell = experiment: Potency index, ratio of 5-fluorouracil GI50 to compound GI50 for human melanoma cells; procedure, shortened: as §2
[16] = Growth inhibition of human MDA-MB-468 cells at 10 uM after 48 hrs by SRB assay relative to control; details: MDA-MB-468, 48 h, read-out: GI; procedure, shortened: as §1
[17] = Growth inhibition of human M14 cells at 10 uM after 48 hrs by SRB assay relative to control; details: M14, 48 h, read-out: GI; procedure, shortened: as §1
[18] = Growth inhibition of human ovarian cancer cells after 48 hrs by SRB assay; details: Cancer cell lines; procedure, shortened: as §3
[19] = Growth inhibition of human NCI-H460 cells at 10 uM after 48 hrs by SRB assay relative to control; details: NCI-H460, 48 h, read-out: GI; procedure, shortened: as §1
[20] = Growth inhibition of human UACC257 cells at 10 uM after 48 hrs by SRB assay relative to control; details: UACC-257, 48 h, read-out: GI; procedure, shortened: as §4
[21] = Growth inhibition of human A498 cells at 10 uM after 48 hrs by SRB assay relative to control; details: A498, 48 h, read-out: GI; procedure, shortened: as §1
[22] = Growth inhibition of human A549 cells at 10 uM after 48 hrs by SRB assay relative to control; details: A549, 48 h, read-out: GI; procedure, shortened: as §1
[23] = Growth inhibition of human PC3 cells at 10 uM after 48 hrs by SRB assay relative to control; details: PC-3, 48 h, read-out: GI; procedure, shortened: as §1
[24] = Growth inhibition of human RPMI8226 cells at 10 uM after 48 hrs by SRB assay relative to control; details: RPMI-8226, 48 h, read-out: GI; procedure, shortened: as §1
Cancer cell lines [25] = experiment: Potency index, ratio of 5-fluorouracil GI50 to compound GI50 for human CNS cancer cells; procedure, shortened: as §2
[26] = Growth inhibition of human IGROV1 cells at 10 uM after 48 hrs by SRB assay relative to control; details: IGROV-1, 48 h, read-out: GI; procedure, shortened: as §1
[27] = Growth inhibition of human CNS cancer cells after 48 hrs by SRB assay; details: Cancer cell lines
Procedure, shortened: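 Five-log dose range against NCI tumor cell lines, monitoring GI50, TGI and LC50 for each cell line; MG-MID values derived across the panel; 5-fluorouracil positive control.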

[28] = Growth inhibition of human SW620 cells at 10 uM after 48 hrs by SRB assay relative to control; details: SW-620, 48 h, read-out: GI; procedure, shortened: as §4
[29] = Growth inhibition of human HT-29 cells at 10 uM after 48 hrs by SRB assay relative to control; details: HT-29, 48 h, read-out: GI; procedure, shortened: as §1
[30] = Growth inhibition of human HCT15 cells at 10 uM after 48 hrs by SRB assay relative to control; details: HCT-15, 48 h, read-out: GI; procedure, shortened: as §1
[31] = Growth inhibition of human SK-MEL-2 cells at 10 uM after 48 hrs by SRB assay relative to control; details: SK-MEL-2, 48 h, read-out: GI; procedure, shortened: as §4
[32] = Growth inhibition of human OVCAR5 cells at 10 uM after 48 hrs by SRB assay relative to control; details: OVCAR-5, 48 h, read-out: GI; procedure, shortened: as §1
Cancer cell lines [33] = experiment: Potency index, ratio of 5-fluorouracil GI50 to compound GI50 for human non-small cell lung cancer cells; procedure, shortened: as §2
[34] = Growth inhibition of human SR cells at 10 uM after 48 hrs by SRB assay relative to control; details: read-out: GI; procedure, shortened: as §4
[35] = Growth inhibition of human Caki1 cells at 10 uM after 48 hrs by SRB assay relative to control; details: CAKI-1, 48 h, read-out: GI; procedure, shortened: as §1
[36] = Growth inhibition of human SNB75 cells at 10 uM after 48 hrs by SRB assay relative to control; details: SNB-75, 48 h, read-out: GI; procedure, shortened: as §4

With `COc1ccccc1-n1c(SCc2cc(OC)c(OC)c(OC)c2)nc2ccc(Cl)cc2c1=O` the inhibition of growth at 10 µM [1] was 60.5%, the RatioGI50 (Cancer cell lines [2]) was 2 - 10 and the inhibition of growth at 10 µM [3] was 83.6%. The inhibition of growth at 10 µM [4] was 43.2%, the inhibition of growth at 10 µM [5] was 57.1% and the GI50 [6] was 3.1 µM. For the same molecule, the LC50 [6] was greater than 100 µM, the TGI [6] was greater than 100 µM and the inhibition of growth at 10 µM [7] was 29.7%. For the same molecule, the inhibition of growth at 10 µM [8] was 57.4%, the inhibition of growth at 10 µM [9] was 50.7% and the inhibition of growth at 10 µM [10] was 55.8%. It also gave an inhibition of growth at 10 µM [11] of 78.9%, an inhibition of growth at 10 µM [12] of 49% and a GI50 [13] of 4.2 µM. It also gave an LC50 [13] greater than 100 µM, a TGI [13] of 91.7 µM and an inhibition of growth at 10 µM [14] of 48.2%. The inhibition of growth at 10 µM [15] was 67.1%, the RatioGI50 (Melanoma cell) was 2 - 10 and the inhibition of growth at 10 µM [16] was 84.4%. The inhibition of growth at 10 µM [17] was 84.1%, the GI50 [18] was 6.7 µM and the LC50 (50% lethal concentration) [18] was greater than 100 µM. For the same molecule, the TGI [18] was 87.9 µM, the inhibition of growth at 10 µM [19] was 89.2% and the inhibition of growth at 10 µM [20] was less than 10%. It also gave an inhibition of growth at 10 µM [21] of 95%, an inhibition of growth at 10 µM [22] of 68.9% and an inhibition of growth at 10 µM [23] of 80.4%. For the same molecule, the inhibition of growth at 10 µM [24] was 82.6%, the RatioGI50 (Cancer cell lines [25]) was 2 - 10 and the inhibition of growth at 10 µM [26] was 52.3%. The GI50 [27] was 7.9 µM, the LC50 (lethal concentration, 50% net cell kill) [27] was greater than 100 µM and the TGI [27] was 63.1 µM. The inhibition of growth at 10 µM [28] was 83.2%, the inhibition of growth at 10 µM [29] was 92.3% and the inhibition of growth at 10 µM [30] was 72.2%. For the same molecule, the inhibition of growth at 10 µM [31] was less than 10%, the inhibition of growth at 10 µM [32] was 46.7% and the RatioGI50 (Cancer cell lines [33]) was 2 - 10. For the same molecule, the inhibition of growth at 10 µM [34] was 84% and the inhibition of growth at 10 µM [35] was 57.4%.
`COc1cc2nc(SCc3cc(OC)c(OC)c(OC)c3)n(-c3ccccc3OC)c(=O)c2cc1OC` gave an inhibition of growth at 10 µM [1] of 12.5%, an inhibition of growth at 10 µM [3] of 45.9% and an inhibition of growth at 10 µM [4] of less than 10%. The inhibition of growth at 10 µM [5] was 34.2%, the inhibition of growth at 10 µM [7] was less than 10% and the inhibition of growth at 10 µM [8] was 63.7%. The inhibition of growth at 10 µM [9] was 21.1%, the inhibition of growth at 10 µM [10] was 11.5% and the inhibition of growth at 10 µM [11] was 12%. For the same molecule, the inhibition of growth at 10 µM [12] was less than 10%, the inhibition of growth at 10 µM [14] was less than 10% and the inhibition of growth at 10 µM [15] was 37%. For the same molecule, the inhibition of growth at 10 µM [16] was 23%, the inhibition of growth at 10 µM [17] was 23% and the inhibition of growth at 10 µM [19] was 16.6%. For the same molecule, the inhibition of growth at 10 µM [20] was less than 10%, the inhibition of growth at 10 µM [21] was 74.6% and the inhibition of growth at 10 µM [22] was 12%. It also gave an inhibition of growth at 10 µM [23] of 38.9%, an inhibition of growth at 10 µM [24] of 28.8% and an inhibition of growth at 10 µM [36] of 37.2%. For the same molecule, the inhibition of growth at 10 µM [26] was 16.9%, the inhibition of growth at 10 µM [28] was 23.6% and the inhibition of growth at 10 µM [29] was 33.4%. It also gave an inhibition of growth at 10 µM [30] of 24.6%, an inhibition of growth at 10 µM [31] of less than 10% and an inhibition of growth at 10 µM [32] of 11%. The inhibition of growth at 10 µM [34] was 76.2% and the inhibition of growth at 10 µM [35] was 57.1%.
Molecule `COc1ccc(CSc2nc3cc(OC)c(OC)cc3c(=O)n2-c2ccc(OC)cc2OC)cc1` has an inhibition of growth at 10 µM [1] of less than 10%, an inhibition of growth at 10 µM [3] of 21.9% and an inhibition of growth at 10 µM [4] of less than 10%. It also gave an inhibition of growth at 10 µM [5] of 24.5%, an inhibition of growth at 10 µM [7] of less than 10% and an inhibition of growth at 10 µM [8] of 44.6%. The inhibition of growth at 10 µM [9] was less than 10%, the inhibition of growth at 10 µM [10] was less than 10% and the inhibition of growth at 10 µM [11] was 37.2%. For the same molecule, the inhibition of growth at 10 µM [12] was less than 10%, the inhibition of growth at 10 µM [14] was less than 10% and the inhibition of growth at 10 µM [15] was 17.4%. It also gave an inhibition of growth at 10 µM [16] of 25.7%, an inhibition of growth at 10 µM [17] of less than 10% and an inhibition of growth at 10 µM [19] of less than 10%. It also gave an inhibition of growth at 10 µM [20] of less than 10%, an inhibition of growth at 10 µM [21] of 41.4% and an inhibition of growth at 10 µM [22] of 19.2%. The inhibition of growth at 10 µM [23] was 44.4%, the inhibition of growth at 10 µM [24] was 36.3% and the inhibition of growth at 10 µM [36] was less than 10%. The inhibition of growth at 10 µM [26] was 14%, the inhibition of growth at 10 µM [28] was less than 10% and the inhibition of growth at 10 µM [29] was 12%. The inhibition of growth at 10 µM [30] was 19.4%, the inhibition of growth at 10 µM [31] was less than 10% and the inhibition of growth at 10 µM [32] was less than 10%. The inhibition of growth at 10 µM [34] was 40.6% and the inhibition of growth at 10 µM [35] was 31.3%.
